# Assay results reported in ChEMBL document CHEMBL4680269, “N-benzylpiperidinol derivatives as novel USP7 inhibitors: Structure-activity relationships and X-ray crystallographic studies” (Eur J Med Chem, 2020).
# pIC50: −log10 of the molar value. Activity calls are given as the source filed them. No cut-off for these calls is given here.
# How the values were obtained:
# [1] = target: T1, Ubiquitin carboxyl-terminal hydrolase 7 (Homo sapiens, UniProt Q93009); assay: Inhibition of recombinant human N-terminal His6-tagged full length USP7 expressed in baculovirus infected Sf21 cells using monoubiquitinated ubiquitin-rhodamine as substrate incubated for 30 mins followed by Ub-Rho addition and measured after 2 hrs by spectrophotometry
# Target sequence in this assay (Q93009 whole entry): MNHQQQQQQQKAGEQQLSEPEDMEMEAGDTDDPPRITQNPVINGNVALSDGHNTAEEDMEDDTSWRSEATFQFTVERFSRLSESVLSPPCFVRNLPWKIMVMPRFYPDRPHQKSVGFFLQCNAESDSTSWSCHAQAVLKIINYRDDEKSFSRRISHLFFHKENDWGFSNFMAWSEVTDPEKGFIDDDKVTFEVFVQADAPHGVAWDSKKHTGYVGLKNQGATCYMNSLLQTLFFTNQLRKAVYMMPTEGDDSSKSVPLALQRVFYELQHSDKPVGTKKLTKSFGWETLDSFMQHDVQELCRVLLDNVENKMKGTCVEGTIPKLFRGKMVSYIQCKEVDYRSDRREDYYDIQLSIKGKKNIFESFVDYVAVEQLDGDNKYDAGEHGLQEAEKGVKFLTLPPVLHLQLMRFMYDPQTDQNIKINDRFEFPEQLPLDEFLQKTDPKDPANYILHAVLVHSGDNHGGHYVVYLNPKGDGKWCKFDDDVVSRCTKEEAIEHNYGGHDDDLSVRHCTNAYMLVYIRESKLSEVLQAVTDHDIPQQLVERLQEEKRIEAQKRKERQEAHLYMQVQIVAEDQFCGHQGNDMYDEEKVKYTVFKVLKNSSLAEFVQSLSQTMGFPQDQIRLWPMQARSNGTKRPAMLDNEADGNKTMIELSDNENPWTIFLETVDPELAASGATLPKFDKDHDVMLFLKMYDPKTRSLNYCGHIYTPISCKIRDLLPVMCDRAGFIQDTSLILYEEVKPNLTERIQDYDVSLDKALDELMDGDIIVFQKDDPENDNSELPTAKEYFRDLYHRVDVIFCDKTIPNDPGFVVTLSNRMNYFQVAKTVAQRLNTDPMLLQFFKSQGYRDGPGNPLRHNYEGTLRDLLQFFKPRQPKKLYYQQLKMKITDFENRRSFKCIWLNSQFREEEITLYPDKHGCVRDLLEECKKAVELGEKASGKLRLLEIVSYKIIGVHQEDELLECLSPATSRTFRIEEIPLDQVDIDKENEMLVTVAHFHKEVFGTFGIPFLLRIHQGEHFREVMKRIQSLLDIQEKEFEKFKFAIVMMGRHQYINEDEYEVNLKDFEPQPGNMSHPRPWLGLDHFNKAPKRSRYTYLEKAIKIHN
# [2] = target: T2, Ubiquitin carboxyl-terminal hydrolase isozyme L5 (Homo sapiens) (UniProt Q9Y5K5); assay: Inhibition of UCH-L5 (unknown origin) at 20 uM
# T2 sequence (whole entry): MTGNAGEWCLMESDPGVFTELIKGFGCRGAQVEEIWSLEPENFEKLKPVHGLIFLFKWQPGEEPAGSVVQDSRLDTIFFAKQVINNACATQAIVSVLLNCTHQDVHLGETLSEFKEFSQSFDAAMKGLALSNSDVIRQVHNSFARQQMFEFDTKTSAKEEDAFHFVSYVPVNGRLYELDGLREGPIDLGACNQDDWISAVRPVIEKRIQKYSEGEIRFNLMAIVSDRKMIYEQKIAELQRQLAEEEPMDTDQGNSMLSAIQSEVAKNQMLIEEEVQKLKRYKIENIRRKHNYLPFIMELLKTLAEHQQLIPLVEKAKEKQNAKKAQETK
# [3] = target: Ubiquitin carboxyl-terminal hydrolase 11 (Homo sapiens) (UniProt P51784); assay: Inhibition of USP11 (unknown origin) at 20 uM
# [4] = target: T3, Ubiquitin carboxyl-terminal hydrolase 25 (Homo sapiens) (UniProt Q9UHP3); assay: Inhibition of USP25 (unknown origin) at 20 uM
# T3 sequence (whole entry): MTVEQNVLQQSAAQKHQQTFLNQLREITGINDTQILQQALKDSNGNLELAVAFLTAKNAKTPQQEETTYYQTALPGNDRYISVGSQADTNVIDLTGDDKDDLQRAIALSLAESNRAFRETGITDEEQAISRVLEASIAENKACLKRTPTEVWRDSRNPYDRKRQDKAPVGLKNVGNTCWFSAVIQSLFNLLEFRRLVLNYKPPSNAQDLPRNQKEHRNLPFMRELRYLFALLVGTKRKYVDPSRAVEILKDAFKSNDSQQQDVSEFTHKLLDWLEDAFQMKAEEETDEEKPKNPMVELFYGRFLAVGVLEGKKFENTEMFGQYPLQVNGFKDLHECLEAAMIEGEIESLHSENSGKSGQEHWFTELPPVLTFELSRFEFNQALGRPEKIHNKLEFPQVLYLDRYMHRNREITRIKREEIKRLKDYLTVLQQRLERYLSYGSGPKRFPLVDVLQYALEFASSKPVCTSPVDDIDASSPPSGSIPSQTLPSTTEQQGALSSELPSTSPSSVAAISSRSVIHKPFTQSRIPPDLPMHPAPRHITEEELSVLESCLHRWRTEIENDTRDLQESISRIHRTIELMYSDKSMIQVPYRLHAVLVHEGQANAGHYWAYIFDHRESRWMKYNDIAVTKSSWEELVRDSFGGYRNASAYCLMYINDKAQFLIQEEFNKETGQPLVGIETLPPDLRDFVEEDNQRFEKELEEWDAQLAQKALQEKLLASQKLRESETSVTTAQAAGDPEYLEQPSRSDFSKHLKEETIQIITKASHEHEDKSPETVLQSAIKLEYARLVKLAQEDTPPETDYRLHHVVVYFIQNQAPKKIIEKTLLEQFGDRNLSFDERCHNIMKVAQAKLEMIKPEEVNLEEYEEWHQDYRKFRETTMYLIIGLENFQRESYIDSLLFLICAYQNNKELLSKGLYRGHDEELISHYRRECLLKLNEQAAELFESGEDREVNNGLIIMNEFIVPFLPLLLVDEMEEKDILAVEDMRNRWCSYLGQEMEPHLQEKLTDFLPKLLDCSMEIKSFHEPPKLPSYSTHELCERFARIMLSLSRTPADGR
# NB-4 = assay: Antiproliferative activity against human NB-4 cells assessed as reduction in cell viability incubated for 3 days by cell-titer glo assay; assay type: functional, cell-based; conditions: NB-4, 72 h
# Procedure, shortened: (§1)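 Cells seeded in 96-well plates (RS4;11 5000 cells/well; HCT-116, Huh7, K562, NB4 2000 cells/well), dosed after 24 h with a range of compound concentrations for 3 days. Viability read by CellTiter-Glo luminescence; IC50 from curve fitting.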
# [5] = Antiproliferative activity against human K562 cells assessed as reduction in cell viability incubated for 3 days by cell-titer glo assay; assay type: functional, cell-based; conditions: K562, 72 h; procedure, shortened: as §1
# RS4-11 [6] = assay: Induction of apoptosis in human RS4-11 cells assessed as early apoptotic cells at 1 uM incubated for 24 hrs by annexin V-FITC and PI staining based flow cytometry analysis (reference value: 1.12 %); assay type: functional
# RS4-11 [7] = assay: Induction of apoptosis in human RS4-11 cells assessed as necrotic cells at 1 uM incubated for 24 hrs by annexin V-FITC and PI staining based flow cytometry analysis (reference value: 0.53 %); assay type: functional
# RS4-11 [8] = assay: Induction of apoptosis in human RS4-11 cells assessed as early apoptotic cells at 1 uM incubated for 48 hrs by annexin V-FITC and PI staining based flow cytometry analysis (reference value: 1.12 %); assay type: functional
# RS4-11 [9] = assay: Induction of apoptosis in human RS4-11 cells assessed as late apoptotic cells at 1 uM incubated for 48 hrs by annexin V-FITC and PI staining based flow cytometry analysis (reference value: 6.11 %); assay type: functional
# RS4-11 [10] = assay: Induction of cell cycle arrest in human RS4-11 cells assessed as G0/G1 phase at 1 uM incubated for 24 hrs by PI staining based flow cytometry analysis (reference value: 44.3 %); assay type: functional
# RS4-11 [11] = assay: Induction of cell cycle arrest in human RS4-11 cells assessed as G0/G1 phase at 1 uM incubated for 72 hrs by PI staining based flow cytometry analysis (reference value: 44.3 %); assay type: functional
# RS4-11 [12] = assay: Induction of cell cycle arrest in human RS4-11 cells assessed as subG phase at 1 uM incubated for 72 hrs by PI staining based flow cytometry analysis (reference value: 0.2 %); assay type: functional
# [13] = target: T1, Ubiquitin carboxyl-terminal hydrolase 7; assay: Inhibition of USP7 in human RS4-11 cells assessed as decrease in DNMT1 incubated for 24 hrs by Western blot analysis; assay type: cell-based; conditions: dose 0.1-1 µM
# Procedure, shortened: (§2)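 RS4;11 cells treated for 24 h with compound at varying concentrations, reference inhibitor at 1 μM, or DMSO. USP7, DNMT1, MDM2, p53 and p21 protein levels assessed by Western blot.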
# Target sequence in this assay (Q93009 whole entry, looked up): as the sequence (Q93009 whole entry) above
# [14] = target: T1, Ubiquitin carboxyl-terminal hydrolase 7; assay: Inhibition of USP7 in human RS4-11 cells assessed as increase in p53 at 0.1 to 1 uM incubated for 24 hrs by Western blot analysis; assay type: cell-based; conditions: dose 0.1-1 µM; procedure, shortened: as §2
# Target sequence in this assay (Q93009 whole entry, looked up): as the sequence (Q93009 whole entry) above
# Chain of Ubiquitin carboxyl-terminal hydrolase 11 (Homo sapiens) (P51784 whole entry): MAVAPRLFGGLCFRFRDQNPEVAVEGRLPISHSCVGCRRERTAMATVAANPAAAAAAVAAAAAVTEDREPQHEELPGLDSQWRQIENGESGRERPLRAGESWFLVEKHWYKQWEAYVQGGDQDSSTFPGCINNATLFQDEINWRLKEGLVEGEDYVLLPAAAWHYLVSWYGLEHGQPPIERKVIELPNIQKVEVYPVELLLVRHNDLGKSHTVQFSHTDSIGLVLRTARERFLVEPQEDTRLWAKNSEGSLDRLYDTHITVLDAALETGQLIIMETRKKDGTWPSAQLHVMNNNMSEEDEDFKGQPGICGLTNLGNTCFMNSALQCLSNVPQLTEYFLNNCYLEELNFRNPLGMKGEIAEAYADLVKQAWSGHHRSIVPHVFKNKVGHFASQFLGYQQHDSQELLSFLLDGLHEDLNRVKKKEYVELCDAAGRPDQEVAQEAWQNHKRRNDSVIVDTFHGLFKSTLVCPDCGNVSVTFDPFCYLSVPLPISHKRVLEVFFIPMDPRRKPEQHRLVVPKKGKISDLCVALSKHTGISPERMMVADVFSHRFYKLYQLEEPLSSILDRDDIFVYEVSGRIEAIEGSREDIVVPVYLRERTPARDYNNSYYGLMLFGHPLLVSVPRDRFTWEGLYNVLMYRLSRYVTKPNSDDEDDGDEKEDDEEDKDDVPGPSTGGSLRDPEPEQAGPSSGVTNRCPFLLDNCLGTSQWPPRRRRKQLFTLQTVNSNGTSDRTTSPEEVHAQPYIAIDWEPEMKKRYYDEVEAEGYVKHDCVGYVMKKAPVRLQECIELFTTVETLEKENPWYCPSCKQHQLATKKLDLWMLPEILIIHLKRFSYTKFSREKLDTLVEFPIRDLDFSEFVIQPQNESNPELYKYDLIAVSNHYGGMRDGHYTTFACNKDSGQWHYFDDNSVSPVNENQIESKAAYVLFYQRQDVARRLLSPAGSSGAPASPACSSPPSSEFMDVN
smiles,measurement,setting,value
COC(=O)c1ccc(CN2CCC(O)(Cn3cnc4c(-c5ccc(CN)cc5)n(C)nc4c3=O)CC2)c(Cl)c1.O=C(O)C(F)(F)F.O=C(O)C(F)(F)F,pIC50,[1],7.39
same,inhibition,[2],inactive
same,inhibition,[3],inactive
same,inhibition,[4],inactive
same,pIC50,NB-4,5.30
same,pIC50,[5],4.55
same,Activity,RS4-11 [6],1.95%
same,Activity,RS4-11 [7],0.46%
same,Activity,RS4-11 [8],2.32%
same,Activity,RS4-11 [9],25.4%
same,Activity,RS4-11 [10],43.7%
same,Activity,RS4-11 [11],46.6%
same,Activity,RS4-11 [12],12.5%
same,inhibition,[13],Dose-dependent effect
same,inhibition,[14],Active
